Source: publication PMC8336461 (Chemical Science, 2021)

Columns and labels:
[1] = Hep G2 cytotoxicity assay; format: cell-based; details: human, Hep G2 cells
[2] = system: T. brucei brucei Lister 427 bloodstream-form parasites; test: T. brucei cell viability assay; format: cell-based; details: Trypanosoma brucei, 48 h, read-out: T. brucei EC50
In short: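 Parasite EC50 reported as the mean ± standard error of 3 biological replicates. Each biological replicate's EC50 was calculated from technical triplicate data.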

[3] = system: extracellular L. amazonensis; details: read-out: EC50 against L. amazonensis; cited from earlier work
[4] = system: T. brucei; details: read-out: EC50 against T. brucei; cited from earlier work

SMILES | CC50 at 72 h [1] [µM] | EC50 [2] [µM] | EC50 [3] [µM] | EC50 [4] [µM]
COC(=O)c1[nH]cc(-c2c[nH]c3ccc(Cl)cc23)c1-c1c[nH]c2ccc(Cl)cc12 [Compound 13, lynamicin A] | > 10 | 8.2 ± 0.45 | – | –
COC(=O)c1[nH]c(C(=O)OC)c(-c2c[nH]c3ccc(Cl)cc23)c1-c1c[nH]c2ccc(Cl)cc12 [Compound 12, lynamicin D] | > 10 | 8.3 ± 1 | – | –
CCCCCCCCCCCCCCCCOP(=O)([O-])OCC[N+](C)(C)C [miltefosine] | – | – | 1.2 | –
CC1(C)OB(O)c2cc(NC(=O)c3ccc(F)cc3C(F)(F)F)ccc21 [acoziborole] | – | – | – | 0.6
